Measured values: ChEMBL document CHEMBL2396611, “Synthesis and mechanism of hypoglycemic activity of benzothiazole derivatives” (J Med Chem, 2013)
≈ marks a conversion by molar mass, not a printed value. Calls of active or inactive are those of the source. The calls are words filed in the database; no cut-off is given here.

Tests used:
[1] = system: Mus musculus; test: Antidiabetic activity in KKAy mouse assessed as reduction of blood glucose level at 30 to 75 mg/kg, sc bid for 4 days; type: functional, organism-based
Procedure, shortened: (§1)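 Hyperglycemic KKAy mice injected s.c. twice daily for 4 days with compound at 30 or 75 mg/kg suspended in sesame oil; controls received sesame oil (150 µl). Blood glucose measured at the indicated times, with day-zero levels taken as 100%. n=10 per group, mean ± SEM, compared with oil-treated group.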

[2] = system: Mus musculus; test: Antidiabetic activity in KKAy mouse assessed as reduction of blood glucose level at 30 to 75 mg/kg, sc bid for 4 days measured on day 2 relative to control; type: functional; set-up: scale not given: the % may be the effect or the level left; conditions: dose mg/kg 30-75; route subcutaneous; procedure, shortened: as §1
[3] = system: L6; test: Activation of AMPKalpha in rat L6 cells assessed as phosphorylation at Thr172 at 150 uM after 4 hrs by Western blot analysis relative to control; type: cell-based
Procedure, shortened: (§2)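 L6 myotubes treated 4 h with increasing compound concentrations (5 to 150 μM) or DMSO. Whole-cell lysates immunoblotted for pThr172-AMPKα, AMPKα and α-tubulin; phosphorylation expressed relative to DMSO-treated control.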

[4] = target: Cytochrome P450 2D6 (Homo sapiens, UniProt P10635); test: Inhibition of CYP2D6 (unknown origin) by luminescent based assay; type: ADME
Cytochrome P450 2D6, sequence (P10635 whole entry): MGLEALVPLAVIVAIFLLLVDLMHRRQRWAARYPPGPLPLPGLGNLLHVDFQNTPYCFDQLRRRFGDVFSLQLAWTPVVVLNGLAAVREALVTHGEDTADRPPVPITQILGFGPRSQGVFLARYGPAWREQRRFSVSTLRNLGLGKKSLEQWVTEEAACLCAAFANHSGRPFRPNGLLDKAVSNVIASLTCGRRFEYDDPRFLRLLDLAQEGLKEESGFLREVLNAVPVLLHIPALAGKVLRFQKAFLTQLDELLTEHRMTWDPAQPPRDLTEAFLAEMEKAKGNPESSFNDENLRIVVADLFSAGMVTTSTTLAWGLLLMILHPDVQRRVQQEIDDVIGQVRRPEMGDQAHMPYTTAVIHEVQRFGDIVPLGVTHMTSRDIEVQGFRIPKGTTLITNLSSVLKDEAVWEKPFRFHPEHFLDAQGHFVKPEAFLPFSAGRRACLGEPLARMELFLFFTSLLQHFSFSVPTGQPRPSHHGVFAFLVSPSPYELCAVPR

[5] = target: Cytochrome P450 3A4 (Homo sapiens, UniProt P08684); test: Inhibition of CYP3A4 (unknown origin) by luminescent based assay; type: ADME
Cytochrome P450 3A4, sequence (P08684 whole entry): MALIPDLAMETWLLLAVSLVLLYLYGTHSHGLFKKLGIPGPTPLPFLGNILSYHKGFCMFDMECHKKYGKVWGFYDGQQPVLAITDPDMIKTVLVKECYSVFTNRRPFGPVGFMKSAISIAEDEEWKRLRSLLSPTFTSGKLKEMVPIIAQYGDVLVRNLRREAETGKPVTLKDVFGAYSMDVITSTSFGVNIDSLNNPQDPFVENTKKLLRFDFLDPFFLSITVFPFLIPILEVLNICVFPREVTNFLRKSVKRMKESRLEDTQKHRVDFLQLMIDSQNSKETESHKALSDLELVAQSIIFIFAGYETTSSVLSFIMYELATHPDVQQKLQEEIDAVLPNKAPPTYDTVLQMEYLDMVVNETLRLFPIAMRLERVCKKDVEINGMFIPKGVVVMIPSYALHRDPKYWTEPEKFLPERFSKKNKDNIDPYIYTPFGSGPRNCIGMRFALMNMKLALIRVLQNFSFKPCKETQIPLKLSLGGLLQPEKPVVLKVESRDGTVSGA

[6] = target: 5'-AMP-activated protein kinase catalytic subunit alpha-2 (Rattus norvegicus) (UniProt Q09137); test: Activation of AMPK in rat L6 cells assessed as increase of [3H]dGlc uptake at 25 uM after 5 hrs relative to control; type: cell-based
5'-AMP-activated protein kinase catalytic subunit alpha-2 (Rattus norvegicus), sequence (Q09137 whole entry): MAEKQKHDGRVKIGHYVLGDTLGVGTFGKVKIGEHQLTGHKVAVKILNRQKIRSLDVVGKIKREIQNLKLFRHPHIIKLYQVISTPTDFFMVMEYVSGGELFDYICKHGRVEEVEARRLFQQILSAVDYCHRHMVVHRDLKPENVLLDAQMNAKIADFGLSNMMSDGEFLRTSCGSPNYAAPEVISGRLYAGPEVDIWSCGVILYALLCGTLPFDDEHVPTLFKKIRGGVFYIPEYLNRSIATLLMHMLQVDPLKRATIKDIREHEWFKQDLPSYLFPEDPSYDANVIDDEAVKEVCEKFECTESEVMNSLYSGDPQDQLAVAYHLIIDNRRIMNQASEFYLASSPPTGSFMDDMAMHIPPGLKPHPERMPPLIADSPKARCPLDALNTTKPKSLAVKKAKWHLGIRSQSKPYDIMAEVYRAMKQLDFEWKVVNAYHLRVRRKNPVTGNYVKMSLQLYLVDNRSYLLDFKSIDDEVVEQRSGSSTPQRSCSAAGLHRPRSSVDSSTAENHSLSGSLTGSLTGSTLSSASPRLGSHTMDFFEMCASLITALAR
Procedure, shortened: (§3)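 Fully differentiated L6 myotubes preincubated 24 h in αMEM with 2% FCS and 23.0 mmol/L D-glucose, then 4 h serum-free with 0.5% BSA. Compound or DMSO vehicle given for the indicated times or concentrations. Uptake read after 5 min at room temperature in PBS pH 7.4 with 0.1 mmol/L dGlc and 1.3 μCi/mL [3H]dGlc, by scintillation of SDS lysates. Zero-time basal rate set as 100%; n=6.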

[7] = system: L6; test: Cytotoxicity against rat L6 cells assessed as cell viability at 25 to 200 uM after 24 hrs by MTT assay; type: cell-based; conditions: l6, 24 h
[8] = system: L6; test: Increase of [3H]dGlc uptake in rat L6 cells after 5 hrs in presence of AMPK inhibitor compound C; type: functional, cell-based
Procedure, shortened: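 Differentiated L6 myotubes held 24 h in αMEM with 2% FCS and 23.0 mM D-glucose, then serum-free medium with 0.5% BSA for 4 h. Compound C (5 µM) added 5 h before the uptake assay, alongside 25 µM test agent. Cells rinsed in PBS, then given 0.1 mM dGlc with 1.3 µCi/mL [3H]dGlc in PBS pH 7.4 for 5 min at room temperature. Lysed in 0.1% SDS and counted by scintillation; n=6.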

[9] = system: L6; test: Activation of AMPKalpha in rat L6 cells assessed as phosphorylation at Thr172 at 10 uM after 4 hrs by Western blot analysis relative to control; type: cell-based; procedure, shortened: as §2
[10] = target: 5'-AMP-activated protein kinase catalytic subunit alpha-2 (Rattus norvegicus) (UniProt Q09137); test: Activation of AMPK in rat L6 cells assessed as ACC phosphorylation at Ser79 at 25 uM after 3 hrs by Western blot analysis relative to control; type: cell-based
Procedure, shortened: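 Fully differentiated L6 myotubes, preincubated 3 h with or without 5 μM Compound C. Test agents: compound at 25 μM for 3 h, sorbitol 250 mM for 40 min, AICAR 4 mM for 30 min. Whole-cell lysates probed by Western blot for pSer79-ACC, ACC, pThr642-AS-160, AS-160 and α-tubulin; band densities summarized, n=3, vs respective controls.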

[11] = target: Cytochrome P450 2C9 (Homo sapiens, UniProt P11712); test: Inhibition of CYP2C9 (unknown origin) by luminescent based assay; type: ADME
Cytochrome P450 2C9, sequence (P11712 whole entry): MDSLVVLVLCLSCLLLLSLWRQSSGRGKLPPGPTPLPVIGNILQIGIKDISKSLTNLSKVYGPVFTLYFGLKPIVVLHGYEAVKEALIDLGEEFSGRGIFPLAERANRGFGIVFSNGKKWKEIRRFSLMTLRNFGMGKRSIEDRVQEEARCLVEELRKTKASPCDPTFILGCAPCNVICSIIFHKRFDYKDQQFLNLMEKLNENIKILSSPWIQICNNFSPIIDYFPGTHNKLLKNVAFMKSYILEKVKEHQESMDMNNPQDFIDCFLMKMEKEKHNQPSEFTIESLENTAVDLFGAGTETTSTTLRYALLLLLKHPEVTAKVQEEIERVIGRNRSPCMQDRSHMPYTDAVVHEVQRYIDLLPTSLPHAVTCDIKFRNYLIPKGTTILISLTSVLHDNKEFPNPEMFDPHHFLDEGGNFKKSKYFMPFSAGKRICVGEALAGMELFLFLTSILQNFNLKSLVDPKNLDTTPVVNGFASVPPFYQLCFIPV

[12] = system: L6; test: Activation of AMPKalpha in rat L6 cells assessed as phosphorylation at Thr172 at 15 uM after 4 hrs by Western blot analysis relative to control; type: cell-based; procedure, shortened: as §2
[13] = target: 5'-AMP-activated protein kinase catalytic subunit alpha-2 (Rattus norvegicus) (UniProt Q09137); test: Activation of AMPK in rat L6 cells assessed as increase of [3H]dGlc uptake at 10 to 200 uM; type: cell-based; conditions: TDE = time-dependent effect; procedure, shortened: as §3
[14] = system: L6; test: Activation of AMPKalpha in rat L6 cells assessed as phosphorylation at Thr172 at 5 uM after 4 hrs by Western blot analysis relative to control; type: cell-based; procedure, shortened: as §2
[15] = system: L6; test: Effect on total GLUT1 expression in rat L6 cell lysate at 25 uM after 30 mins to 5 hrs by Western blot analysis; type: functional, cell-based
Procedure, shortened: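 Fully differentiated L6 myotubes, preconditioned in αMEM with 23.0 mM D-glucose; insulin exposure 30 min, test exposure 5 h. Whole-cell lysates made in Tris-HCl pH 7.5 buffer with phosphatase and protease inhibitors, 40 min at 4 °C. Protein measured by Bradford, 5-60 µg per lane. Western blot probed with rabbit polyclonal anti-GLUT1 or anti-GLUT4.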

[16] = target: 5'-AMP-activated protein kinase catalytic subunit alpha-2 (Homo sapiens) (UniProt P54646); test: Activation of human recombinant AMPK at 20 uM after 30 mins relative to control
5'-AMP-activated protein kinase catalytic subunit alpha-2 (Homo sapiens), sequence (P54646 whole entry, looked up): as the sequence (Q09137 whole entry) above, with V114M, Q150H, I241V, T348S, M355S, V502F, S505T, N509S, A528V, A549T counted along it
Procedure, shortened: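 Recombinant human full-length AMPK assayed with a commercial luminescent kit. Compound at 20 μM or DMSO vehicle (1% v/v) added to the reaction mix for 30 min at ambient temperature. Activity read by luminometer against a calibration curve; basal activity with DMSO set as 100%.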

[17] = system: L6; test: Activation of AMPKalpha in rat L6 cells assessed as phosphorylation at Thr172 at 100 uM after 1 hr by Western blot analysis; type: cell-based
Procedure, shortened: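 L6 myotubes exposed for the indicated times to test compound (100 μM in the first series; 50–150 μM in the second) or 4 mM AICAR. Whole-cell lysates immunoblotted for pThr172-AMPKα, AMPKα and α-tubulin; band densities from three independent experiments vs respective controls.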

[18] = target: 5'-AMP-activated protein kinase catalytic subunit alpha-2 (Rattus norvegicus) (UniProt Q09137); test: Activation of AMPK in rat L6 cells assessed as AS-160 phosphorylation at Thr642 after 30 mins by Western blot analysis relative to control
[19] = system: L6; test: Activation of AMPKalpha in rat L6 cells assessed as phosphorylation at Thr172 at 50 uM after 4 hrs by Western blot analysis relative to control; type: cell-based; procedure, shortened: as §2
[20] = Solubility of the compound in water; type: physicochemical; conditions: buffer
[21] = Lipophilicity, log P of the compound; type: physicochemical; conditions: octanol/water
[22] = Half life in BALB/c mouse liver microsomes at 2 uM; type: ADME, Microsome

CCOc1ccc2nc(SCc3nc4ccccc4s3)sc2c1
Activity [1]: Active | Activity [2]: 45% | fold change (FC) [3]: 7.6 | inhibition (INH) [4]: 64.4% | inhibition (INH) [5]: 77.1% | Activity [6]: Active | Activity [7]: Non-toxic | Activity [8]: inactive | fold change (FC) [9]: 4.7 | fold change (FC) [10]: 1.75 | inhibition (INH) [11]: Not Active | fold change (FC) [12]: 5.5 | Activity [13]: tde | fold change (FC) [14]: 2 | Activity [15]: inactive | fold change (FC) [16]: 4.3 | Activity [17]: Active | fold change (FC) [18]: 1.62 | fold change (FC) [19]: 6 | solubility [20]: 12.1 µM (≈ 4.33 µg/mL) | logP [21]: 4.34 | half-life at 2 µM [22]: 2.4 min
